Hits are enriched below; roughly 3.7% of the tested compounds scored in any of these assays.
SR-BI uptake up: enhances SR-BI lipid uptake from DiI-HDL | 320,000 tested, 0.096% active | activation, % at 12.5 µM | CHO ldlA[mSR-BI] cells, DiI-HDL uptake fluorescence, 3 h; 100 = double the neutral-control signal | AID 504775;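 active = mean replicate activation of at least 60% and every replicate at or above 60%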;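 also: 0% = median plate neutral-control signal and 100% = twice that signal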
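Material: SR-BI-overexpressing, LDLR-lacking CHO cells; schedule: compound exposure 3 h, 37 °C; reagent: DiI-labelled HDL at 10 µg/mL final; technique: bottom-read fluorescence, 550/595 nm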
FXN GAA850 act: increases GAA850 frataxin promoter reporter activity. HEK293 lucGAA850 FXN promoter luciferase reporter, 24 h; percent of 10 µM SAHA response. activation, % at 6 µM. 360,000 tested, 0.56% active;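 active = activation above the average of all compounds screened plus 3 SD, cutoff fixed separately per campaign, cut at about 7.5% in these data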;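 also: 0% = DMSO wells and 100% = 10 µM SAHA wells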
SR-BI HDL uptake: blocks mouse SR-BI lipid uptake from DiI-HDL; ldlA[mSR-BI] CHO cells, DiI-HDL uptake fluorescence, 3 h; Q61009; inhibition, % at 12.5 µM; 320,000 tested, 0.96% active;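 active = mean replicate inhibition of at least 70% and a set share of replicates each scoring 70 or more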;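 also: 0% = median of neutral control wells and 100% = median of positive control wells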
JMJD2C inh: human JMJD2C demethylase inhibition | Q9H3R0 | GST-JMJD2C(1-420) H3K9me3 demethylation, DELFIA europium | inhibition, % at 2.35 µM | 330,000 tested, 0.069% active | AID 2099;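 active = more than half of a compound's replicate wells show inhibition beyond 50%, single wells judged on their own value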;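 also: signal counts dimethyl H3K9 product captured on neutravidin plate; 0% = median of DMSO wells and 100% = 0.3 times that DMSO median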
AHR activator: human AHR activation. AHR-responsive luciferase reporter cells, luminescence. activation, % at 5 µM. 320,000 tested, 2.5% active. AID 2796; in the data active = activation above about 47%;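 also: 0% = vehicle wells and 100% = reference agonist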
Target sequence (P35869 whole entry, looked up): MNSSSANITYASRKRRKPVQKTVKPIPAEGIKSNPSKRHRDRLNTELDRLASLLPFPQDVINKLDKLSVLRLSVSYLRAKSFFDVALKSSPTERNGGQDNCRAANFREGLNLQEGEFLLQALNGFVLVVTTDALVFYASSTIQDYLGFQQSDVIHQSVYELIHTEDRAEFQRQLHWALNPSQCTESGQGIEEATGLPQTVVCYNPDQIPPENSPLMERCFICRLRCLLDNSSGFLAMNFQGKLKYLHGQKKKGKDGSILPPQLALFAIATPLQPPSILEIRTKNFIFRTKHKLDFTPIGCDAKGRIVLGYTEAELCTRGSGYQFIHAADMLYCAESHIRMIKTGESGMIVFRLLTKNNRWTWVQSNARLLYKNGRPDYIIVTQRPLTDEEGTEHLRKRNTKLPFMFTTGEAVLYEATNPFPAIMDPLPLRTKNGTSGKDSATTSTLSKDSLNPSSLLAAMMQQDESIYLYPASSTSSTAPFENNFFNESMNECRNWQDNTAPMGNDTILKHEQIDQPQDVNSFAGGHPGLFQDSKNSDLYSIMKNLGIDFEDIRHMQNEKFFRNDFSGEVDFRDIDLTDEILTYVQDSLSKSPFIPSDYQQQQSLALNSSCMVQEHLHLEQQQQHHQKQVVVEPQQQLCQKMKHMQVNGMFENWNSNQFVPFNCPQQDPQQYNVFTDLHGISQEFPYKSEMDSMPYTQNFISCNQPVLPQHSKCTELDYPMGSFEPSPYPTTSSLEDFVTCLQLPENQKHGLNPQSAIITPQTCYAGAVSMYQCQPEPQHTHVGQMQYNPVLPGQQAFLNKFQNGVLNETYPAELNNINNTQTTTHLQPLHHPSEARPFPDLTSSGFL
An asterisk follows results filed as active; ? = inconclusive; . = not tested or not shown.

SMILES	SR-BI uptake up	FXN GAA850 act	SR-BI HDL uptake	JMJD2C inh	AHR activator
O=C(CN1C(=O)NC(Cc2c[nH]c3ccccc23)C1=O)Nc1ccc(F)cc1F (stereo not drawn)	-16	2	16	6	3
C[C@H](NC(=O)c1cc2cc(Cl)ccc2n1C)C(=O)N[C@@H](Cc1ccccc1)C(=O)O	-27	0	27	9	5
CCOc1ccc(N(C)S(=O)(=O)c2ccc3[nH]cc(C(=O)NCCCOC)c(=O)c3c2)cc1	5	1	-5	-8	48*
Nc1n[nH]c(C2CC2)c1N=Nc1ccc(Cl)c(Cl)c1	.	3	.	-9	96*
Nc1ccc(-c2nc3ccccc3[nH]2)cc1	6	-2	-6	-17	17
O=C(COC(=O)/C=C/c1ccc(F)cc1)NC1CCS(=O)(=O)C1 (stereo not drawn)	6	3	-6	.	.
Nc1c(N(CCO)C(=O)c2ccccc2OCc2ccccc2Cl)c(=O)[nH]c(=O)n1Cc1ccccc1	9	-1	-9	.	.
CCOc1ccc(C(=O)NC(Cc2ccccc2)C(=O)OC)cc1 (stereo not drawn)	7	4	-7	-82	0
CCOC(=O)N1CCN(S(=O)(=O)c2ccc(C(=O)NNc3nc4c(C)cc(C)cc4s3)cc2)CC1	.	-2	.	-12	47*
O=C(NCc1ccncc1)Nc1ccc(Cl)cc1Cl	43	0	-43	-7	49*
CCOc1ccc(NC(=S)N(CCc2c(C)[nH]c3ccc(C)cc23)Cc2cccnc2)cc1	-20	-1	20	10	36
COc1ccc(S(=O)(=O)N(C)C)cc1NCC(=O)Nc1cccc(C#N)c1	-36	2	36	-11	5
C=CCOc1ccc(C(=O)Nc2ncn[nH]2)cc1	26	1	-26	-5	66*
COc1ccc(N2CC(C(=O)NCCc3ccc(Cl)cc3)CC2=O)cc1 (stereo not drawn)	-4	-2	4	4	0
CCCc1nc(SCc2cccnc2)c2c(=O)n(C)c(=O)n(C)c2n1	-19	4	19	-13	52*
Cc1ccc(C(=O)N(C)CC(=O)Nc2cccc(C)c2C)o1	40	-1	-40	7	1
O=C1NC[C@H](Cc2ccccc2)N(C[C@H]2CCCN2C[C@H](Cc2ccc(O)cc2)N2C[C@H](Cc3ccc(O)cc3)N(CC3CCCCCC3)C(=O)C2=O)C1=O	10	2	-10	.	.
Cc1ccc(Cl)cc1NC(=O)Cn1nc(-c2cccs2)ccc1=O	-7	-1	7	-10	17
C=CCNC(=S)N/N=C/c1ccc(-c2ccc(OC)cc2)o1	-72	2	?	14	64*
CCC(=O)Nc1cccc(-c2cn3ccsc3n2)c1	11	2	-11	0	54*
CCCc1ccc(OCc2ccc(C(=O)NN)o2)c(OC)c1	-7	2	7	-4	56*
CCc1nnc(NC(=O)C(c2ccccc2)c2ccccc2)s1	.	-2	.	-1	-2
O=C(O)c1ccccc1C(=O)Nc1cccc([N+](=O)[O-])c1	34	2	-34	1	-1
COc1cc(N)c(Cl)cc1C(=O)N[C@H]1CCN(CCCOc2ccc(F)cc2)C[C@H]1OC	-75	-3	75*	.	-4
Cc1cc(Cn2ccnc2)c(C)c([N+](=O)[O-])c1Cn1ccnc1	7	-1	-7	84	2
SMILES	SR-BI uptake up	FXN GAA850 act	SR-BI HDL uptake	JMJD2C inh	AHR activator
C/C(=N\Nc1nc(C)cc(-c2ccccc2)n1)c1ccc(O)cc1	-54	0	54	-4	30
COCCNC(=S)N/N=C(\C)c1ccc2cc(OC)ccc2c1	-59	1	59	-8	27
Cc1ccc(-c2[nH]nc(N)c2N=Nc2ccccc2C)cc1	-76	1	76*	4	62*
COc1ccc(C)cc1Nc1n[n+](-c2ccccc2)c(-c2ccc(C(=O)O)cc2)s1	12	0	-12	-11	48*
CCOc1ccc(Nc2nc3c(C)cccc3cc2C#N)cc1	-42	-1	42	4	50*
CCCC(=O)Nc1c(C(=O)OCC)[nH]c2ccccc12	16	-1	-16	134	58*
Cn1c(O)c(C2=c3ccccc3=NC2=O)sc1=Nc1ccc(Cl)cc1	-13	3	13	6	56*
COCc1cc(C)nc2sc(C(=O)N3CCCC3)c(N)c12	2	1	-2	3	76*
COc1cccc(CNCCSc2nnnn2C)c1	60*	-2	-60	-10	1
COc1ccc(OC)c(NC(=O)C(=O)c2cn(CC(=O)N3CCCC3)c3ccccc23)c1	-80	-1	80*	13	18
CCOC(=O)c1[nH]c2ccc(OC)cc2c1NC(=O)c1cccc(OC)c1	-39	1	39	18	7
COc1ccc(N2CCN(C(=O)NCc3cccc(OC)c3)CC2)cc1	2	-1	-2	-8	-2
Oc1ccc(C[C@H]2CNC(=S)N2CC2CCCN2C[C@H](Cc2ccccc2)N2C[C@H](Cc3ccc(O)cc3)N(CC3CCCCCC3)C2=S)cc1 (stereo partly drawn)	86*	0	-86	.	.
O=C(CSc1nnc2c3ccccc3c3ccccc3c2n1)Nc1ccccc1F	11	1	-11	5	68*
COc1cc(C2NC(=O)NC(c3ccccc3)=C2C(C)=O)c(Br)c(Br)c1O (stereo not drawn)	-3	2	3	1	1
O=C(N/N=C/c1cc(Br)cc(Cl)c1O)c1ccc2c(c1)OCO2	-132	-1	132*	3	13
CCCc1ccc2oc(C(=O)NCCc3nc(C(=O)OCC)cs3)c(C)c2c1	.	-1	12	-15	.
Cc1ccc(C(=O)Nc2nccc(-c3cccs3)n2)cc1	1	3	-1	-2	71*
COc1ccc(C(C)(C)C)cc1NC(=O)Nc1ccc2c(c1)OCO2	.	-2	5	-1	79*
Cn1ncc2nnn(-c3ccccc3)c(=O)c21	27	0	-27	.	17
Clc1ccc(-c2nn3c(-c4ccccc4)nnc3s2)cc1	-17	-1	17	-1	-16
C/C(=N\Nc1nc(C)cc(-c2ccccc2)n1)c1ccccc1	-41	1	41	-6	40
COc1ccc(C2NC(=O)c3ccccc3N2)cc1OC (stereo not drawn)	4	5	13	-4	48*
O=[N+]([O-])c1cn(Cc2ccccc2)cn1	-8	0	8	0	0
COc1ccc(NS(=O)(=O)c2cccc(C(=O)NNC(=O)c3cc(C)oc3C)c2)cc1	-15	0	15	8	13
COc1ccc(C(=O)C[n+]2cc(Br)cc3ccccc32)cc1[N+](=O)[O-]	-49	3	49	13	71*

Source: PubChem (several laboratories)
